From ChEMBL document CHEMBL3856275, “Discovery of Second Generation Reversible Covalent DPP1 Inhibitors Leading to an Oxazepane Amidoacetonitrile Based Clinical Candidate (AZD7986)” (J Med Chem, 2016) come the findings set out here.

Series [1] can be described thus: Propionaldehyde reactivity assessed as half life of the compound at pH 7.4 by LC-UV method. The series is classed as physicochemical.
Series [2] in a line: Intrinsic clearance in human hepatocytes assessed per 10^6 cells at 1 uM after 10 to 90 mins by LC-MS/MS method. Format: ADME, cell-based, Hepatocyte.
Series [3] in a line: Half life in Beagle dog at 1 mg/kg, iv and 2 mg/kg, po. Format: ADME, organism-based, Canis lupus familiaris. The note with it: in vivo.
Series [4] deals with T1, Dipeptidyl peptidase 1 (Mus musculus, UniProt P97821).
T1 sequence (P97821 whole entry): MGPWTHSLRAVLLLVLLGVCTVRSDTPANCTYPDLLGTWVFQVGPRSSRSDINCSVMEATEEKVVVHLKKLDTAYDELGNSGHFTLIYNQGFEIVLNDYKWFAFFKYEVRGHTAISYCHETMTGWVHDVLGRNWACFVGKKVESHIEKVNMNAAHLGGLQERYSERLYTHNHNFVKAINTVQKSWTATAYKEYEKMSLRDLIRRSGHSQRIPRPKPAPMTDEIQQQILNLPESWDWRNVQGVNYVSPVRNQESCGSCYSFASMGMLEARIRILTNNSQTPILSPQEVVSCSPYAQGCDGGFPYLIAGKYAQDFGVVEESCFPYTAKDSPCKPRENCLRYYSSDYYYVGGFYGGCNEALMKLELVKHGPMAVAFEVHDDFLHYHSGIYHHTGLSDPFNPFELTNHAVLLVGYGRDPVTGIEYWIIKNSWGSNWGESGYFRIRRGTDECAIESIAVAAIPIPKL
The experiment in a line: Inhibition of mouse DPP1 using Gly-Arg-AMC as substrate preincubated for 30 mins followed by substrate addition by fluorometric assay. The procedure, abridged:
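Recombinant mouse DPP1 enzyme, tested under the same conditions as the human assay. Fluorometric assay in piperazine-based buffer.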

Series [5] concerns the target T2, Dipeptidyl peptidase 1 (Rattus norvegicus, UniProt P80067).
T2 sequence (P80067 whole entry): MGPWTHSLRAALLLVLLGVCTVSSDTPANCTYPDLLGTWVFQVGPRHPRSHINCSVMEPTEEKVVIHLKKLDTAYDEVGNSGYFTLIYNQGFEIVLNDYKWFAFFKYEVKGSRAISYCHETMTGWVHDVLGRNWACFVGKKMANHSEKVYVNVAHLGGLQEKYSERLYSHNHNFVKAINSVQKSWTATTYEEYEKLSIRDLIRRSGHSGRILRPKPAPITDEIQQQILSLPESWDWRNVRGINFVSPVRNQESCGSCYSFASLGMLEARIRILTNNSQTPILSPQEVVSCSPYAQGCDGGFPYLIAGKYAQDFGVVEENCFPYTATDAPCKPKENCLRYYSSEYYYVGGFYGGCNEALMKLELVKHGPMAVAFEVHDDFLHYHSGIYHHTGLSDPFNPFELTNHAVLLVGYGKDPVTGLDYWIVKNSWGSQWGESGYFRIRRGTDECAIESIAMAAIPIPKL
As to the kind of experiment: Inhibition of rat DPP1 using Gly-Arg-AMC as substrate preincubated for 30 mins followed by substrate addition by fluorometric assay.

Series [6] addresses Cathepsin S (Homo sapiens, UniProt P25774). The experiment in a line: Inhibition of human recombinant cathepsin S.
Series [7] concerns the target T3, Cathepsin K (Homo sapiens, UniProt P43235).
T3 sequence (P43235 whole entry): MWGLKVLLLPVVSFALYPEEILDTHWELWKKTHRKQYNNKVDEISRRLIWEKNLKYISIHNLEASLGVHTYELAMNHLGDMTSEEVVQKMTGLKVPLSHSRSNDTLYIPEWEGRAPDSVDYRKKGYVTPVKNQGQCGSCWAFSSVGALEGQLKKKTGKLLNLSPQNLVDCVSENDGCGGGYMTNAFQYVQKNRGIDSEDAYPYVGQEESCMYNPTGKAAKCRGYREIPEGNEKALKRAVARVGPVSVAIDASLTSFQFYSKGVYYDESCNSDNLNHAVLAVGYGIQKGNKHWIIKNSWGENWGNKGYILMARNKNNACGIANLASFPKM
The experiment in a line: Inhibition of human recombinant cathepsin K.

Series [8] deals with Cathepsin Z (Homo sapiens, UniProt Q9UBR2). As to the kind of experiment: Inhibition of human recombinant cathepsin Z.
Series [9] has as its system Rattus norvegicus. As to the kind of experiment: In vivo inhibition of DPP1 in po dosed naive rat assessed as inactivation of proteinase 3 in bone marrow cell lysates administered as bid for 8 days. Format: functional, organism-based.
The nature of series [10]: Intrinsic clearance in human hepatocytes at 1 uM after 5 to 120 mins by LC-MS/MS method. The series is classed as ADME, cell-based, Hepatocyte. The method in brief:
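Intrinsic clearance in human hepatocytes, given in µL/min/10^6 cells.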

The nature of series [11]: Intrinsic clearance in rat hepatocytes at 1 uM after 5 to 120 mins by LC-MS/MS method. The series is classed as ADME, cell-based, Hepatocyte. The procedure, abridged:
(§1)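 Hepatocyte intrinsic clearance for rat and dog, given in µL/min/10^6 cells.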

Series [12] in a line: Intrinsic clearance in dog hepatocytes at 1 uM after 5 to 120 mins by LC-MS/MS method. The series is classed as ADME, cell-based, Canis lupus familiaris, Hepatocyte. The method in brief:
as §1

A short description of series [13]: Clearance in Sprague-Dawley rat at 1 mg/kg, iv or 3 mg/kg, po. Format: ADME, organism-based. The note with it: in vivo.
A short description of series [14]: Volume of distribution at steady state in Sprague-Dawley rat at 1 mg/kg, iv or 3 mg/kg, po. Format: ADME, organism-based. The note with it: in vivo, read-out: Vdss.
The nature of series [15]: physchem. The note with it: octanol/water, pH 7.4.

Sequence of Cathepsin Z (Q9UBR2 whole entry): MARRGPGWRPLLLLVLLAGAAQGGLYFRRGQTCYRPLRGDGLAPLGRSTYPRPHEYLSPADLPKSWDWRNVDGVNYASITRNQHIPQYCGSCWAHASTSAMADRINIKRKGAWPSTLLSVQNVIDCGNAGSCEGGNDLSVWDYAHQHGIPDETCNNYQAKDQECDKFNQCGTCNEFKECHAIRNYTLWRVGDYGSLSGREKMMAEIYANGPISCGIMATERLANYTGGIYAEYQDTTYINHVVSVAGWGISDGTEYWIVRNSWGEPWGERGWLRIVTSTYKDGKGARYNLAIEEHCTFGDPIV
Sequence of Cathepsin S (P25774 whole entry): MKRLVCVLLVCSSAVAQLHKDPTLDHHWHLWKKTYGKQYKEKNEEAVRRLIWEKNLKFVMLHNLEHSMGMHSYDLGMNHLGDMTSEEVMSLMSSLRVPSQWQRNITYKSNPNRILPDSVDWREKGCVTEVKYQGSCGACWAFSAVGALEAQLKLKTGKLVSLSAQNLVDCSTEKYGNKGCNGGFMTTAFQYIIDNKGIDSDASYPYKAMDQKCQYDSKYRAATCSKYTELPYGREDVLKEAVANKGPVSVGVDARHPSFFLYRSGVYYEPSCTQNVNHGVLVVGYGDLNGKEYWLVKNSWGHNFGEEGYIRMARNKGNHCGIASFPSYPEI

Turning to `Cn1c(=O)oc2ccc(-c3ccc(C[C@@H](C#N)NC(=O)[C@@H]4CNCCCO4)cc3)cc21` [BRENSOCATIB], the half-life is more than 50 h in series [1] and 18 h in series [3]. In series [2], this molecule yielded an intrinsic clearance (CLint) of less than 3.5 µL/min/10^6 cells. For the same molecule, the IC50 was 0.0251 µM in series [4]; 0.02 µM in [5]; more than 20 µM in series [6]; more than 20 µM in [7]; more than 20 µM in [8]. Besides, the inhibition entry in series [9] is “Dose-dependent effect”. For the same molecule, the CLH is less than 1 µL/min/1e6 cells in [10], 1.9 µL/min/1e6 cells in series [11] and less than 1 µL/min/1e6 cells in series [12]. In series [13], this molecule displayed a clearance of 0.06 L/h/kg. In addition, the Vd in series [14] came to 1 L/kg. In addition, the logD at 10 µM in series [15] is 0.8.
